# From PubChem
# p97 ATPase inh = human p97 ATPase inhibition; actives 0.42% (n = 220,000); recombinant p97 ATPase, Kinase-Glo ATP luminescence, 3 h; inhibition, % at 8 µM; in the data active means inhibition above about 15%;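 further: 0% = DMSO vehicle and 100% = wells lacking enzyme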
# eIF4E 4G PPI = blocks eIF4E binding to eIF4G; TR-FRET eIF4E-eIF4GI(517-606) binding, 2 h; inhibition, % at 21.7 µM; actives 0.37% (n = 220,000); AID 782;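 active means inhibition above about 30%, limit read from the data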;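 further: 0% = full FRET control wells and 100% = background wells lacking eIF4GI fragment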
# Hck-Nef inh = inhibitors of human Hck kinase activated by Nef | Recombinant Hck-YEEI plus Nef, Z-Lyte FRET kinase assay | inhibition, % at 20 µM | actives 0.68% (n = 220,000) | AID 463187;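 active means Hck-Nef kinase inhibition above about 50%, limit read from the data; inactive means inhibition below that limit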;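 further: 0% = DMSO with Hck plus Nef and 100% = Hck alone without Nef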
# Target sequence (P08631 whole entry, looked up): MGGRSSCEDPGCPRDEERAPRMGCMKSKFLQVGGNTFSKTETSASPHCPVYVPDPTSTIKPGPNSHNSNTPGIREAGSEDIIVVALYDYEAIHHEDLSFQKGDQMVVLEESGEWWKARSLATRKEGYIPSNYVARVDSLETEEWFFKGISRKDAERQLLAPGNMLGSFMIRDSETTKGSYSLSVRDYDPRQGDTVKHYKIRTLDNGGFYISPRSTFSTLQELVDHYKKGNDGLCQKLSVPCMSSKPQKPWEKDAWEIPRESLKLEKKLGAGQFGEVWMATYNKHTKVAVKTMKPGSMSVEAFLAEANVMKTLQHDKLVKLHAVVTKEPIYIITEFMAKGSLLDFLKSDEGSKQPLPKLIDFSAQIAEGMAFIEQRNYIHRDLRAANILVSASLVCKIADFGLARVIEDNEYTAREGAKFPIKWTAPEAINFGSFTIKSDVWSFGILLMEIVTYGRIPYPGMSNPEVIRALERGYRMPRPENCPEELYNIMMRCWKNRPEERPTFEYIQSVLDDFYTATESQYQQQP
# Calb biofilm kill = mixture kills Candida albicans biofilm cells. C. albicans biofilm persisters + clotrimazole, fluorescence viability; primary screen in compound mixtures of four per well. inhibition, % at 7.6 µM. actives 0.02% (n = 120,000). AID 1242;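 active means inhibition above 30.3% in the primary screen of four-compound pools, then above 30% when the compound was retested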;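 further: compounds exposed to preformed 24 h biofilms for 48 h; 0% = untreated biofilm control and 100% = clotrimazole plus chlorhexidine kill blank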
#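 Incubation: 24 h biofilm formation, then 48 h compound exposure, 37 °C | Material: C. albicans biofilms | Buffer or medium: RPMI/MOPS medium, pH 7.0 | Measured by: 2-h Alamar Blue fluorescence, 535/590 nm excitation/emission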
# 14-3-3 Bad inh = disrupts binding of bovine 14-3-3 zeta to phospho-Bad peptide; TR-FRET 14-3-3zeta/Dy647-pBad peptide displacement, 1 h; inhibition, % at 21.7 µM; actives 0.71% (n = 220,000); AID 781;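 active means inhibition above about 70%, limit read from the data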;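 further: 0% = full 14-3-3 plus peptide FRET controls and 100% = background without 14-3-3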
# PERK inh = inhibitors of human PERK kinase; CHO PERK-DD fusion, SEAP luminescence translation reporter; Q9NZJ5; inhibition, % at 5.6 µM; actives 0.17% (n = 220,000); AID 1416;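 active means inhibition above the mean inhibition of all tested compounds plus 3 SD, set separately per screening campaign, cut at about 2.9% in these data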;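 further: PERK kinase domain activated by AP20187 dimerizer at 100 nM; 0% = DMSO with dimerizer and 100% = rapamycin at 8.4 µM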
# An asterisk follows results filed as active; . = not tested or not shown; + = active, no number; [ ] = remark or other dose. Only some compounds are listed: those with a hit (about 2.2% of all), similar ones and a draw of the others.
SMILES,p97 ATPase inh,eIF4E 4G PPI,Hck-Nef inh,Calb biofilm kill,14-3-3 Bad inh,PERK inh
c1ccc(CN(Cc2cccs2)C(c2cccs2)c2nnnn2C2CCCC2)cc1 (stereo not drawn),-5.9,-4.6,-20.7,.,87.2*,-0.6
COc1cc(N=c2ssnc2Cl)cc(OC)c1OC,-0.5,66.9*,-4.0,.,37.7,-0.3
O=C1/C(=C/c2cccs2)SC(=S)N1c1cccc(O)c1,1.1,3.1,4.5,38.2,-9.0,0.1
CN(C)Cc1c(O)ccc2c3c(c(=O)oc12)CCCCC3,5.5,3.1,75.9*,.,7.3,-0.3
CCCCN(CC)Cc1c(O)ccc2c3c(c(=O)oc12)CCC3,5.0,-2.3,+,23.9,-1.7,-1.3
Cc1ccc(OCC(=O)O/N=C(\N)Cc2ccc([N+](=O)[O-])cc2)cc1C,-3.8,40.3*,19.8,14.4,5.2,0.4
CCCc1ccc(-c2cc(C(=O)Nc3ccc([N+](=O)[O-])cn3)c3ccccc3n2)cc1,5.8,2.2,2.2,10.7,-3.9,1.0
Cc1oc(-c2ccc(Cl)cc2)[n+]([O-])c1C,-1.5,1.6,0.1,.,83.8*,-1.4
Cc1ccc(CNC(=O)CSc2ccsc2[N+](=O)[O-])cc1,1.4,-1.7,23.2,-7.0,-11.9,0.8
CCOC(=O)c1ccc(NC(=O)COc2ccc(S(=O)(=O)NC(C)C)cc2)cc1,0.2,-4.6,0.3,.,72.1*,-0.4
O=C(NCCO)Nc1ccc2nc(-c3ccco3)c(-c3ccco3)nc2c1,44.2*,61.7*,27.7,-1.4,79.7*,0.3
Cc1oc(-c2ccc(Cl)cc2)cc1C(=O)O,7.2,4.6,3.1,5.0,8.9,1.6
O=C(Cc1cccs1)N=Nc1c(O)[nH]c2ccc(Br)cc12,1.4,-3.6,22.1,15.3,-12.0,0.1
COc1ccc(CCn2c(-c3ccc(OC)cc3)nc3c(c(=O)c4ccccc4n3C)c2=O)cc1,-0.2,-3.3,37.9,24.0,5.8,0.1
COc1ccc(NC(=O)CSc2nc(O)cc(=O)[nH]2)c(OC)c1,1.6,95.6*,25.5,14.5,-3.9,-0.2
O=S(=O)(c1cccs1)N1CCN(CC(O)COc2cccc(Br)c2)CC1 (stereo not drawn),-0.5,3.4,14.0,.,60.4,0.2
Cc1csc2ncnc(N3CCN(C(=S)Nc4ccc(F)cc4F)CC3)c12,-5.2,3.5,-8.2,3.6,1.7,-0.2
CC(C)=NNc1nc(-c2ccccc2)c(C)s1,4.4,1.0,22.2,12.8,-15.1,0.5
COc1cc2c(cc1OC)C1Cc3ccc(OC)c(OC)c3C[N+]1([O-])CC2 (stereo not drawn),.,-1.8,23.0,7.4,1.8,.
CCOc1cccc2cc(-c3nnc(NCc4ccc5c(c4)OCO5)s3)c(=O)oc12,6.0,-7.4,0.4,17.4,83.1*[fluorescence artefact?],0.5
Cc1ccccc1/C=N/Nc1nc2ccccc2c(=O)n1O,3.1,-0.1,0.7,23.3,-4.8,0.2
CC(C)[C@@H]1NC(=O)c2cc([N+](=O)[O-])cc(I)c2NCC[C@@H](C(N)=O)NC(=O)[C@H](CO)NC1=O,18.0*,8.6,-3.9,14.4,2.5,0.2
O=C(c1cccnc1)N1CCN(Cc2cccc(F)c2)CC1,0.2,20.3,1.9,.,75.5*,0.2
CC(=O)c1ccc(NC(=S)Nc2cccc3cnccc23)cc1,17.3*,-2.9,8.9,18.3,-0.1,0.5
Clc1ccc(N=c2ssnc2Cl)cc1,2.4,30.7*[fluorescence artefact?],-21.2,11.3,43.7,0.0
SMILES,p97 ATPase inh,eIF4E 4G PPI,Hck-Nef inh,Calb biofilm kill,14-3-3 Bad inh,PERK inh
S=c1[nH]c(-c2ccccc2)cn1/N=C/c1ccc(Br)cc1,0.3,-3.0,22.9,12.9,1.2,-0.8
O=C(OCc1cccc(F)c1)c1ccc2c(=O)n3c(nc2c1)CCC3,-12.6,8.2,1.2,19.7,9.7,-0.2
CSc1ccccc1NC(=O)CN(C)CC(=O)NCc1ccccc1,3.0,4.2,-8.0,11.2,-6.5,0.3
CCc1ccc(NC(=O)C(=O)NCCN2CCN(C(=O)c3ccco3)CC2)cc1,1.7,6.7,6.0,23.4,-14.9,-0.7
COc1ccc(-c2nnc(-c3cc4c(ccc5ccccc54)oc3=O)o2)cc1,4.1,4.0,1.7,.,71.8*,1.8
CCC1CCCCN1C(=O)CSc1nc2c(cnn2-c2ccc(C)cc2)c(=O)[nH]1 (stereo not drawn),1.8,-8.8,1.4,.,-0.1,3.2*
O=C1Nc2ccccc2/C1=N/N=C/c1ccc(-c2ccc([N+](=O)[O-])cc2)o1,5.6,15.2,36.6,16.1,95.0*,0.4
CCOC(=O)Cn1c(=O)cc(C)c2cccc(C)c21,-1.3,3.1,6.7,18.0,1.8,0.2
Cc1ccc(C)c(S(=O)(=O)N2CCN(CC(=O)N3CCc4ccccc4C3)CC2)c1,-2.8,10.8,3.4,.,86.2*[fluorescence artefact?],-1.0
NNC(=S)Nc1c(F)cc(F)cc1Br,5.1,0.8,9.5,11.4,-7.7,1.6
CC(C)N(C(=O)Cn1cc(SCC(=O)NCC2CCCO2)c2ccccc21)C(C)C (stereo not drawn),0.4,1.4,19.0,15.4,-8.1,0.0
CS(=O)(=O)N1CCN(c2ccc([N+](=O)[O-])c(NCc3ccc(Cl)cc3)c2)CC1,4.7,3.8,98.1*,21.0,71.5*,0.2
Fc1ccc(N=c2ssnc2Cl)c(F)c1,-4.5,51.4*,-13.1,19.8,41.5,0.6
CC(C)(C)NC(=O)c1ccc2nsnc2c1,4.5,5.5,5.5,14.3,89.5*[fluorescence artefact?],1.4
CN1CCN(CCCC(=O)c2ccc(F)cc2)CC1,2.2,10.5,3.3,.,85.7*,0.6
Brc1ccc(-c2cn3nc4c(nc3n2)CCCC4)cc1,0.3,0.0,1.6,.,-4.6,-0.4
CSc1ccccc1NC(=O)CN(C)Cc1cccc(Cl)c1,-4.2,1.9,25.7,21.1,71.5*,-0.3
COc1ccc(O)c(/C=C(\C#N)C(=O)Nc2cccnc2)c1,0.9,37.1*,1.6,21.5,19.5,0.3
O=C1CC(N2CCN(Cc3ccc4c(c3)OCO4)CC2)C(=O)N1c1cccc(Cl)c1 (stereo not drawn),0.0,65.6*,-0.4,.,-13.3,0.5
COc1ccc(-c2csc(NC(=O)CSc3nc(C)cs3)n2)cc1,1.4,0.8,6.2,4.7,7.8,3.6*
Oc1ccccc1Nc1nc(NCC2CCCO2)c2ccccc2n1 (stereo not drawn),1.0,-7.2,-1.9,.,77.5*,-0.5
C=CCN1C(C(=O)c2ccccc2)=C(OC(=O)COc2ccccc2)c2ccccc2S1(=O)=O,-1.7,23.8,4.1,16.3,76.6*,-0.2
Cc1nc(N2CCOCC2)[nH]c(=O)c1C,5.3,1.3,21.0,20.0,-9.6,0.7
COc1cccc(CN2CCN(C(=O)c3cccc(F)c3)CC2)c1,1.2,.,1.2,.,.,-0.3
